# Her2 expr inh: Her2 kinase expression inhibition. HER2 level % of control, % at 10 µM. SKBR-3 HER2 protein level, AlphaScreen, 18-24 h; stronger effect = lower value. actives 0.69% (n = 65,000). AID 645;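 active = HER2 level under 5% of the carrier-only control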;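 note: 100% = DMSO carrier and 0% = 500 nM PU-H71 HSP90 inhibitor; lower value means stronger loss of Her2 protein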
# HEK293 NFkB inh: inhibitors of the PMA/ionomycin-induced NF-kB reporter in HEK293 cells; HEK-293 NF-kB luciferase reporter, luminescence; actives 0.21% (n = 62,000); inhibition, % at 3 µM; AID 465;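 active = inhibition above the mean of all tested compounds plus 3 SD, cut at about 40% in these data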;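 note: 0% = stimulated DMSO wells and 100% = 10 µM reference inhibitor 5653914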
#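 Material: HEK-293 cells with stable firefly luciferase reporter driven by four HIV NF-kB elements / Also added: PMA plus ionomycin mix as NF-kB-activating stimulus / Compound dosing: 3 µM once, 0.30% DMSO / Times: 1 h pretreatment, 16 h stimulation, 37 °C / Signal: luminescence / Evaluation: per-plate % inhibition versus controls / Benchmarks: DMSO and 10 µM reference inhibitor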
# M1 ag: activates the M1 muscarinic receptor; CHO-M1 cells, Fluo-4 calcium fluorescence, agonist mode; stronger effect = higher value; B-score at 10 µM; actives 3% (n = 64,000);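 active = fluorescence rise, raw or as B-score row- and column-corrected plate score, outside the 99.7% band of its plate's samples, either direction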
# DUSP1 inh: human dual specificity phosphatase 1 inhibition; P28562; recombinant MKP-1, OMFP hydrolysis fluorescence; inhibition, %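 (compounds tested at a single concentration somewhere between 10 and 100 µM)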; actives 0.15% (n = 65,000); AID 374;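 active = inhibition above about 50%, limit read from the data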;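 note: 0% = DMSO max control wells and 100% = wells with enzyme stopped by NaOH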
# Cdc25B inh: human M-phase inducer phosphatase 2 inhibition; P30305; actives 0.1% (n = 65,000); inhibition, %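 (compounds tested at 10 µM final in the well)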; AID 368; recombinant Cdc25B, OMFP fluorescence Ex485/Em525; in the data active = inhibition above about 50%
# M1 antag: antagonists of rat M1 muscarinic receptor. P08482. CHO-M1 cells, Fluo-4 calcium, ACh EC80 antagonist mode; stronger effect = lower value. B-score at 10 µM. actives 3.4% (n = 64,000). AID 628;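 active = calcium fluorescence response, raw or row-and-column corrected B-score, differing from the plate sample mean either way at a set confidence level, mostly lower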
# Target sequence (P08482 whole entry, looked up): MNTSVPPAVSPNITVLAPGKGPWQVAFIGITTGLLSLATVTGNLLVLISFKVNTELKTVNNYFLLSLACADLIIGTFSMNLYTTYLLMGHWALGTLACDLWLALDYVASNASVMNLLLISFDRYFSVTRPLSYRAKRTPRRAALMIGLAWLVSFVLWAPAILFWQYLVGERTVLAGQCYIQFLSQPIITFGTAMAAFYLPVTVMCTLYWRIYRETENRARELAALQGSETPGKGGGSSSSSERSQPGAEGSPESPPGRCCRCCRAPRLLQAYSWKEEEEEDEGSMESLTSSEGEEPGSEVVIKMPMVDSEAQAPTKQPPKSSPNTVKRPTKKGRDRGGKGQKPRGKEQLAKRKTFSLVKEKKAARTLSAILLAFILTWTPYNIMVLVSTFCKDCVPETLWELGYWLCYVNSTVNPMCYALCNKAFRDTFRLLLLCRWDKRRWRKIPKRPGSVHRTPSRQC
# M1 antag confirm: confirmation of rat M1 muscarinic receptor antagonists | shares compounds with M1 antag | CHO-M1 cells, Fluo-4 calcium, ACh EC80 antagonism; stronger effect = lower value | calcium response (max-min fluorescence) at 10 µM | actives 43% (n = 1,700);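 active = calcium response below the same-plate mean of wells given acetylcholine alone at its 80%-effect dose, minus 3 SD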;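 note: raw fluorescence intensity difference in arbitrary instrument units and not normalized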
# mGluR4 antag: acts on human mGluR4 in M1 antagonist selectivity test; CHO-mGluR4 calcium flux, Fluo-4 fluorescence, glutamate EC80; stronger effect = lower value; shares compounds with M1 antag; actives 0.9% (n = 1,700); fluorescence response (max-min) at 10 µM;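 active = fluorescence response below the plate's average for near-maximal glutamate wells, less 3 SD of those wells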;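 note: raw unnormalized fluorescence span taken in the window right after glutamate addition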
# An asterisk follows results filed as active; . = not tested or not shown. An excerpt weighted towards active compounds, which were near 6.8% of everything screened.
SMILES,Her2 expr inh,HEK293 NFkB inh,M1 ag,DUSP1 inh,Cdc25B inh,M1 antag,M1 antag confirm,mGluR4 antag
CC1CCN(Cc2ccc(NC(=O)CC3Oc4ccccc4NC3=O)cc2)CC1 (configuration not stated),77.8,-4.8,-0.703,-0.5,-6.1,-11.1*,23.9*,229
Cc1ccc(C(C(=O)NC2CCCCC2)N2CCCC2)cc1 (configuration not stated),14.3,11.3,-1.03,10.8,-14.7,-3.82*,461*,253
COc1ccc(N2C(=O)C(Cl)=C(Nc3c(C)n(C)n(-c4ccccc4)c3=O)C2=O)cc1,79.5,9.2,-0.00428,4.0,-22.2,-3.81*,427*,254
COCCNC(=O)CN1CCN(C(c2ccccc2)c2ccccc2)CC1,100.2,17.9,-0.85,-4.0,-4.3,-1.24*,569,250
CCCCOc1cccc(NC(=O)CSc2nccn2C)c1,139.1,16.5,1.33,-11.8,-5.1,0.453,.,.
COc1cccc(N2C(=O)C3C(C2=O)C2C=CC3C23CC3)c1 (configuration not stated),135.0,11.8,0.116,-12.1,-5.7,-3.13*,655,190
CS(=O)(=O)Nc1ccc(Cc2ccc(NS(C)(=O)=O)cc2)cc1,.,16.7,-0.0647,0.7,-11.6,-3.17*,552,230
O=C(CC1Nc2ccccc2NC1=O)NCCCN1CCCCCC1 (configuration not stated),101.3,10.0,0.0207,-9.3,6.3,0.21,.,.
OC(CCN1CCCCC1)(c1ccccc1)c1ccccc1,98.7,.,1.91,-11.5,-11.9,-12.3*,22.6*,244
O=C(O)C1C2C=CC3(CN(Cc4ccccn4)C(=O)C13)O2 (configuration not stated),91.4,3.7,-0.0837,22.1,0.3,-0.041,.,.
Cc1ccc(S(=O)(=O)N2CCC(C(=O)N3CCC[C@H]3C(=O)NCc3ccco3)CC2)cc1,107.7,9.8,-0.181,1.6,-4.3,-2.21*,555*,210
CCCCOc1cccc(C(=O)Nc2ccc(N3CCN(CC)CC3)cc2)c1,51.0,13.0,0.116,-4.3,-5.4,-16.4*,36.1*,254
c1ccn2c(SCc3cn4ccsc4n3)nnc2c1,75.0,-7.2,-0.108,-2.4,4.9,-0.0246,.,.
Cc1cc(C)n(-c2nnc(C)n2/N=C/c2cc(Br)ccc2OCc2ccccc2)n1,58.7,-8.0,0.662,10.2,-3.9,-2.12,.,.
O=C(CCN1CCc2ccccc2C1)c1ccc2c(c1)OCCO2,38.2,16.0,-0.166,-14.9,1.7,-5.73*,487*,254
COc1ccc(C(C)=O)c2c1OCCO2,73.3,2.8,0.132,21.9,-0.5,-2.23*,633,236
O=C(c1cn(-c2ccccc2)nc1-c1ccccc1)N1CCOCC1,89.9,17.5,-0.0112,3.3,-13.3,0.128,.,.
Cc1cc(=O)oc(C)c1C(=O)N[C@@H]1CCCCNC1=O,93.3,.,-0.847,-21.8,25.5,0.742,.,.
CCCCn1c(C(C)NC(=O)c2cccs2)nc2ccccc21 (configuration not stated),72.8,17.4,0.288,8.9,-8.8,-2.57*,610,161
CCN1CCN(c2ccc(NC(=O)c3ccc4c(c3)OCO4)cc2)CC1,180.3,-5.1,0.0677,21.7,-0.1,-3.02*,398*,267
CCN1CCCC1CNC(=O)c1nn(-c2ccc(C)cc2)c(=O)c2c1c1ccccc1n2C (configuration not stated),75.8,10.2,-0.804,8.1,4.7,-0.00536,.,.
CCOCCCNc1nc(=S)[nH]c2cc(OC)c(OC)cc12,75.2,12.3,-0.344,10.5,8.0,-2.9*,550,206
CCOC(=O)c1c(CN(CC)CC)oc2cc(Br)c(O)cc12,83.3,18.7,-0.428,9.7,-3.5,-2.01*,679,217
Cn1c(=O)c2c(nc(Sc3ncccn3)n2Cc2ccc(Cl)cc2)n(C)c1=O,119.2,2.3,-0.995,13.8,-3.2,0.197,.,.
C=CCC(CC=C)(C(=O)O)c1ccccc1,69.4,17.3,-0.0693,0.4,-7.3,-0.831,.,.
SMILES,Her2 expr inh,HEK293 NFkB inh,M1 ag,DUSP1 inh,Cdc25B inh,M1 antag,M1 antag confirm,mGluR4 antag
N#CCCN1CCN(S(=O)(=O)c2ccc(S(=O)(=O)NCc3ccccc3)cc2)CC1,97.1,6.3,0.515,9.3,-6.8,-3.45*,673,255
Cn1ncc2c1ncn1c(-c3ccccc3Cl)nnc21,110.0,-16.4,0.53,-10.1,-5.0,1.29,.,.
O=C(O)c1ccc(CN2CCCCC2)o1,108.2,-0.9,-0.342,17.4,0.7,-0.848,.,.
CN1CCN(c2nc(NCCOC34CC5CC(CC(C5)C3)C4)nc(OCC(F)(F)F)n2)CC1,59.9,5.5,-1.13,26.5,-1.5,-6.17*,484*,190
CCOC(=O)NC(Nc1cc(C)ccn1)(C(F)(F)F)C(F)(F)F,105.9,-1.8,-0.506,1.0,-10.7,-0.00615,.,.
CSc1ccccc1NC(=O)CN(c1ccccc1)S(=O)(=O)N(C)C,98.5,23.0,0.576,0.5,0.6,0.634,.,.
CCN(C(=O)Cc1c(C(=O)O)[nH]c2ccccc12)c1cc(OC)ccc1OC,171.5,16.3,-0.637,4.8,-9.7,-2.24*,448,207
